Reference: ChEMBL document CHEMBL5252534, “Discovery of a Noncovalent, Mutant-Selective Epidermal Growth Factor Receptor Inhibitor” (J Med Chem, 2016)
In brackets after ≈: the same amount, converted by molar mass. Activity calls are given as the source filed them. No cut-off for these calls is given here.

Tests used:
[1] = Apparent permeability across apical to basolateral side in dog MDCK cells; format: ADME, cell-based, Canis lupus familiaris
[2] = target: Epidermal growth factor receptor (Homo sapiens, UniProt P00533, L858R); experiment: Inhibition of human EGFR L858R mutant assessed as apparent inhibition constant using Fl-EEPLYWSFPAKKK-CONH2 peptide as substrate preincubated for 30 mins followed by addition of substrate and measured after 30 mins by Morrison plot analysis; settings: read-out: Ki(app)
Epidermal growth factor receptor (Homo sapiens, UniProt P00533, L858R), sequence (P00533 25-1210 L858R limits assumed): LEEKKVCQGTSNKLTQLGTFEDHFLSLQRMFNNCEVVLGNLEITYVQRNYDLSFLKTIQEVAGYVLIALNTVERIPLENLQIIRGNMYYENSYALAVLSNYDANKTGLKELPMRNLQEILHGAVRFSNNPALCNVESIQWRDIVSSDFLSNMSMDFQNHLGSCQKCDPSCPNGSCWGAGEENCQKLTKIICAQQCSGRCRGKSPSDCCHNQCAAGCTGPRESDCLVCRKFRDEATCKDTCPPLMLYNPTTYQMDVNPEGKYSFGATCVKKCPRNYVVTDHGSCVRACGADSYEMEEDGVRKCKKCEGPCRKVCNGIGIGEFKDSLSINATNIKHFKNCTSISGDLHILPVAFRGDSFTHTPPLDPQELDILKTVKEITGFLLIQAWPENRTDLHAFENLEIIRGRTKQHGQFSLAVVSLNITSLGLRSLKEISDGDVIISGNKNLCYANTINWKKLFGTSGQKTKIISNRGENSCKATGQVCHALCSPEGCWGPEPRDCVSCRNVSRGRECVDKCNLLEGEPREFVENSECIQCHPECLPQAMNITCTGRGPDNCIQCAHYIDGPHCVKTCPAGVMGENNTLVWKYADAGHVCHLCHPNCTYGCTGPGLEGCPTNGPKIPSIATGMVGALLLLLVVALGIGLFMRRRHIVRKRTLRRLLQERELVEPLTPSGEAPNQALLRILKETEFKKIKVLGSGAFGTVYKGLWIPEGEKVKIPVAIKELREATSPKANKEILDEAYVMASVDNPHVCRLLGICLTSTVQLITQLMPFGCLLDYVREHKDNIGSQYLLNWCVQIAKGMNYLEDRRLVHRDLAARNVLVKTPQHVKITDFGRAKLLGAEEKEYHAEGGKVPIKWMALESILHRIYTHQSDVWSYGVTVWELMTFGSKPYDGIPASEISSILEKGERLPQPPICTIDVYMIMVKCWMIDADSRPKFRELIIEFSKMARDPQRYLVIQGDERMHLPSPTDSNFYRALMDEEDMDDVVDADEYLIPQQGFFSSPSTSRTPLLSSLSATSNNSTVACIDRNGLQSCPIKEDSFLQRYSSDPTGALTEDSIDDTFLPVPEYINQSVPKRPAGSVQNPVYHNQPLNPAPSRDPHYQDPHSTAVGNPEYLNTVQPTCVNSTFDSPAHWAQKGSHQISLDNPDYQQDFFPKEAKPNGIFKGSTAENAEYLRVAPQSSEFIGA
Summary of the method: (§1)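 Biochemical kinase Ki determination; reported values are geometric means of at least two independent experiments.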

[3] = target: T1, Epidermal growth factor receptor (Homo sapiens, UniProt P00533, 746-750DEL/T790M); experiment: Inhibition of human EGFR T790M/del (746 to 750 residues) mutant assessed as apparent inhibition constant using Fl-EEPLYWSFPAKKK-CONH2 peptide as substrate preincubated for 30 mins followed by addition of substrate and measured after 30 mins by Morrison plot analysis; settings: read-out: Ki(app); summary of the method: as §1
[4] = Clearance in human liver microsomes; format: ADME, Microsome
Summary of the method: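 Incubation with human liver microsomes; intrinsic clearance scaled to predicted hepatic clearance as Clhep = (Q × Clint)/(Q + Clint), where Q is liver blood flow.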

[5] = Clearance in human hepatocyte; format: ADME, cell-based; settings: hepatocytes
Summary of the method: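 Cryopreserved human hepatocytes used; intrinsic clearance converted to predicted hepatic clearance as (Q × Clint)/(Q + Clint) using liver blood flow Q.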

[6] = target: T2, Epidermal growth factor receptor (Homo sapiens, UniProt P00533, 746-750DEL); experiment: Inhibition of human EGFR del (746 to 750) mutant assessed as apparent inhibition constant using Fl-EEPLYWSFPAKKK-CONH2 as substrate preincubated for 30 mins followed by addition of substrate and measured after 30 mins by Morrison plot analysis; settings: read-out: Ki(app); summary of the method: as §1
[7] = target: T3, Epidermal growth factor receptor (Homo sapiens, UniProt P00533); experiment: Inhibition of wild type human EGFR assessed as apparent inhibition constant using Fl-EEPLYWSFPAKKK-CONH2 as substrate preincubated for 30 mins followed by addition of substrate and measured after 30 mins by Morrison plot analysis; settings: read-out: Ki(app)
[8] = target: T1, Epidermal growth factor receptor; format: cell-based, PC-9/ER1
[9] = Aqueous kinetic solubility of compound in PBS buffer at pH 7.4 at 100 uM incubated for 24 hrs by LC/CLND analysis; format: physicochemical; settings: read-out: Kinetic_solubility
Summary of the method: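 Kinetic aqueous solubility measured at pH 7.4.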

[10] = target: T4, Epidermal growth factor receptor (Homo sapiens, UniProt P00533, L858R/T790M); format: cell-based, NCI-H1975
T4 sequence (P00533 25-1210 T790M/L858R limits assumed): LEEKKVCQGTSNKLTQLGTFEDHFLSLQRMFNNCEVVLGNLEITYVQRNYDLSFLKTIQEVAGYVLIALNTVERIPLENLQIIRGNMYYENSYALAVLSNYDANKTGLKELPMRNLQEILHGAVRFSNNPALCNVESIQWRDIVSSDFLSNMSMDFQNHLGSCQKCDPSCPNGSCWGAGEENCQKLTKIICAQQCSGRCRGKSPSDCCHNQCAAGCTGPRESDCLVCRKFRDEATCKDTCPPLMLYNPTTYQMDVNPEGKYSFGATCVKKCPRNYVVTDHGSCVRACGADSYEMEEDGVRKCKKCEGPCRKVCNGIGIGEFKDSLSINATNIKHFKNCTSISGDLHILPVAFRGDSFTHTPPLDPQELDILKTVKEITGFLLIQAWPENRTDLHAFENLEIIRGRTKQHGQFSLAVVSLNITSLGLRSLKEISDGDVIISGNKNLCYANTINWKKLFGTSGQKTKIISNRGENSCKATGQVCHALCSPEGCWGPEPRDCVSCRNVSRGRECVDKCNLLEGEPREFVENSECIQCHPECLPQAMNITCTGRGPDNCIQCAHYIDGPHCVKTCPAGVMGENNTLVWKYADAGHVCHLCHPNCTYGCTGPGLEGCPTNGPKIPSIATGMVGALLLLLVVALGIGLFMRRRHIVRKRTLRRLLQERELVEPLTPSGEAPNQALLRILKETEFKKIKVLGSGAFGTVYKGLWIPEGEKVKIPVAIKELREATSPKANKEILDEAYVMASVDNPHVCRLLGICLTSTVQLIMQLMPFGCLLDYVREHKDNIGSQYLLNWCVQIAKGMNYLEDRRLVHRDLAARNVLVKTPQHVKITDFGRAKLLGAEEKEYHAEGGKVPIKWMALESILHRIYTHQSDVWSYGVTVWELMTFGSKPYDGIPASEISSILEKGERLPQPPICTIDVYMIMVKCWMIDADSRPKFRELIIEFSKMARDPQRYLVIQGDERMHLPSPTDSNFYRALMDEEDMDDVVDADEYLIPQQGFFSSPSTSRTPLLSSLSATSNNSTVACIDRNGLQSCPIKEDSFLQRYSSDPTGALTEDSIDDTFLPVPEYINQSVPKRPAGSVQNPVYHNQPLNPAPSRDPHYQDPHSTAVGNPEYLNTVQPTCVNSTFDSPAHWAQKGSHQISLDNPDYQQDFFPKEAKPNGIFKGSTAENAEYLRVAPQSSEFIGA

[11] = target: T3, Epidermal growth factor receptor; experiment: Inhibition of EGFR autophosphorylation in human NCI-H292 cells harboring harboring wild type EGFR preincubated for 60 mins followed by EGF stimulation and measured after 8 mins by SULFO-TAG based electrochemiluminescent assay; format: cell-based
Target sequence in this assay (P00533 25-1210 limits assumed, stated change not applied): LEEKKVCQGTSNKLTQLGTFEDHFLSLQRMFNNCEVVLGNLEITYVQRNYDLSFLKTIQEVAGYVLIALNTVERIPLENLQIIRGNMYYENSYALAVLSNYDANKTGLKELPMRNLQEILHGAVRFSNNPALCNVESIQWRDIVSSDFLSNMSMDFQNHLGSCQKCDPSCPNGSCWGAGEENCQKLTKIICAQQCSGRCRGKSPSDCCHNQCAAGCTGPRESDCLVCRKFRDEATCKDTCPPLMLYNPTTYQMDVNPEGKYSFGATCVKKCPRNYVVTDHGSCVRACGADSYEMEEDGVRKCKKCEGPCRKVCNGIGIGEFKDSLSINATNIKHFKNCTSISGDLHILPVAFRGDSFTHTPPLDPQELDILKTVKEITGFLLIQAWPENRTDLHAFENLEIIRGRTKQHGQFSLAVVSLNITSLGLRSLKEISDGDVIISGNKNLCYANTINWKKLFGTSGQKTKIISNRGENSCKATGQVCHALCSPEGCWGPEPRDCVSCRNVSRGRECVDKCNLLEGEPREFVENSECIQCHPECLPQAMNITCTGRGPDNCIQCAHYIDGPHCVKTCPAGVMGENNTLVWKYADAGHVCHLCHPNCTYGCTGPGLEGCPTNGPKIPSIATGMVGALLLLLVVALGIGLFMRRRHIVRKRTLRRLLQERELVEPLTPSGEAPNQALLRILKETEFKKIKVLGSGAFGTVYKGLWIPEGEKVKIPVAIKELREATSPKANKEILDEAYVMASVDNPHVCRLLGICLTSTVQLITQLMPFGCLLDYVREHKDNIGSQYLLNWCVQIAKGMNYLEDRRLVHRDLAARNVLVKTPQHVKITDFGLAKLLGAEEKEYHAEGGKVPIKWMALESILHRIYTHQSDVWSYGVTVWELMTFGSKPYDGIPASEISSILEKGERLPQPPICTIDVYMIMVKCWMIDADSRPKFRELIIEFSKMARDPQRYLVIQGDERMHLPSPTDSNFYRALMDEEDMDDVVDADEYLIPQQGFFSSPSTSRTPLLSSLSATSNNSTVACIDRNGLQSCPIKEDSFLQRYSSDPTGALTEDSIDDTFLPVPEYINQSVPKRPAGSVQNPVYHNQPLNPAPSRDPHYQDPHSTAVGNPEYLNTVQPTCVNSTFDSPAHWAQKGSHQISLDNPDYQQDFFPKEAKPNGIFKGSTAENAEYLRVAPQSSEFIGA

[12] = target: T2, Epidermal growth factor receptor; format: cell-based, PC-9
[13] = target: T4, Epidermal growth factor receptor; experiment: Inhibition of human EGFR T790M/L858R double mutant assessed as apparent inhibition constant using Fl-EEPLYWSFPAKKK-CONH2 as peptide substrate preincubated for 30 mins followed by addition of substrate and measured after 30 mins by Morrison plot analysis; settings: read-out: Ki(app)
PC-9 = experiment: Antiproliferative activity against human PC-9 cells harboring harboring EGFR del (746 to 750) mutant assessed as reduction in cell viability; format: functional, cell-based
[14] = Fraction unbound in SCID mouse plasma at 50 to 100 mg/kg,po and measured upto 16 hrs by LC-MS assay; format: ADME, organism-based; settings: in vivo, dose 50-100 mg/kg
[15] = Clearance in dog plasma at 1 mg/kg,iv; format: ADME, organism-based, Canis lupus familiaris
Summary of the method: (§2)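 Single intravenous dose as a solution in 10/35/55 ethanol/PEG/water (mouse 5 mg kg−1; dog 1 mg kg−1); plasma clearance and steady-state volume of distribution derived from the plasma profile.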

[16] = Volume of distribution at steady state in dog at 1 mg/kg,iv; format: ADME, organism-based, Canis lupus familiaris; settings: in vivo, read-out: Vdss; summary of the method: as §2
[17] = Volume of distribution at steady state in mouse at 5 mg/kg,iv; format: ADME, organism-based; settings: in vivo, read-out: Vdss; summary of the method: as §2
[18] = tested on: Epidermal growth factor receptor (Homo sapiens), P00533 [L858R,T790M]; experiment: In vivo inhibition of EGFR L858R/T790M double mutant in SCID mouse xenografted with human NCI-H1975 cells assessed as reduction in EGFR L858R/T790M double mutant phosphorylation at Y1068 residue at 50 mg/kg, po and measured after 8 hrs by MSD assay; format: functional, organism-based
Epidermal growth factor receptor (Homo sapiens), P00533 [L858R,T790M], sequence (P00533 whole entry T790M/L858R, looked up): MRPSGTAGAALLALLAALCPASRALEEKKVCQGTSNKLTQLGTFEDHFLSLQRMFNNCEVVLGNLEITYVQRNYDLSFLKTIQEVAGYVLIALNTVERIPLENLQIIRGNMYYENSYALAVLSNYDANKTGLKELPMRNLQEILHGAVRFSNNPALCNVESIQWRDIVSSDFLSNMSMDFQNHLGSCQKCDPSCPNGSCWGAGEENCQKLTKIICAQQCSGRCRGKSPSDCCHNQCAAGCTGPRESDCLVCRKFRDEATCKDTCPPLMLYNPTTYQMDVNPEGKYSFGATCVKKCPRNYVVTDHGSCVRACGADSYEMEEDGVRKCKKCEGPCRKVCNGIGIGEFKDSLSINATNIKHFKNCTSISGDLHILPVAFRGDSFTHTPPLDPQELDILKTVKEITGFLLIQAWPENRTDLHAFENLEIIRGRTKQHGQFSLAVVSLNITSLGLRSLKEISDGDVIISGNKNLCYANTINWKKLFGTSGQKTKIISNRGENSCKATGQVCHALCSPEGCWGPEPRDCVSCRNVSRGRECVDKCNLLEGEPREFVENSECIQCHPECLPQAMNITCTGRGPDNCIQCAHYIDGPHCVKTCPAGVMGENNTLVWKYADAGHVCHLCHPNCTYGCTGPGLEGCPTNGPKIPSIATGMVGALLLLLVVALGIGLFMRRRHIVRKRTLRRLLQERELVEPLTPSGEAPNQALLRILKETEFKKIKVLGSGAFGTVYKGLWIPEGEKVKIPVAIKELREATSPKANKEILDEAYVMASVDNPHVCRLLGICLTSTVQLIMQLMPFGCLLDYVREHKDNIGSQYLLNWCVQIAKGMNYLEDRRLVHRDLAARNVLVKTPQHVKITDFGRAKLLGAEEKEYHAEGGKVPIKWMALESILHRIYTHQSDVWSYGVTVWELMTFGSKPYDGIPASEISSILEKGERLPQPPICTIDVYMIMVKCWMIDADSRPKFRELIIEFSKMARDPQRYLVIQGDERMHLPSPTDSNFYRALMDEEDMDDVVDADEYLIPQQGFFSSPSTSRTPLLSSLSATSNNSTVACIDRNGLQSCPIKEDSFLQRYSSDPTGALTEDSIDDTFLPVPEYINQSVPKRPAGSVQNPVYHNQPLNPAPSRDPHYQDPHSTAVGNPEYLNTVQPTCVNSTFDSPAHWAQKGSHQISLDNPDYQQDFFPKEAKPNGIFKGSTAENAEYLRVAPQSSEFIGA
Summary of the method: (§3)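 H1975 tumor-bearing mice given a single oral dose of 50 or 100 mg/kg; tumors collected at set times; phospho-EGFR, ERK and AKT measured by MSD immunoassay; four animals per group, individual animals plotted.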

NCI-H1975 = experiment: Antiproliferative activity against human NCI-H1975 cells harboring harboring EGFR L858R/T790M double mutant assessed as reduction in cell viability; format: functional, cell-based
Plasma [19] = experiment: Time during which free plasma concentration exceeds IC50 for inhibition of human EGFR T790M/L858R double mutant autophosphorylation in human NCI-H1975 cells xenografted in SCID mouse at 50 mg/kg, po
[20] = Oral bioavailability in mouse at 25 mg/kg; format: ADME, organism-based; settings: in vivo
Summary of the method: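 Mouse dosed orally at 25 mg kg−1 as a solution in corn oil; bioavailability compared against the iv arm (5 mg kg−1 in ethanol/PEG/water).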

[21] = tested on: Epidermal growth factor receptor (Homo sapiens), P00533 [L858R,T790M]; experiment: In vivo inhibition of EGFR L858R/T790M double mutant in SCID mouse xenografted with human NCI-H1975 cells assessed as reduction in ERK1/2 phosphorylation at 100 mg/kg, po and measured after 16 hrs by MSD assay; format: functional, organism-based; summary of the method: as §3
[22] = Clearance in mouse plasma at 5 mg/kg,iv; format: ADME, organism-based; summary of the method: as §2
[23] = tested on: Epidermal growth factor receptor (Homo sapiens), P00533 [L858R,T790M]; experiment: In vivo inhibition of EGFR L858R/T790M double mutant in SCID mouse xenografted with human NCI-H1975 cells assessed as reduction in AKT phosphorylation at S473 residue at 100 mg/kg, po and measured after 16 hrs by MSD assay; format: functional, organism-based; summary of the method: as §3
[24] = tested on: Epidermal growth factor receptor (Homo sapiens), P00533 [L858R,T790M]; experiment: In vivo inhibition of EGFR L858R/T790M double mutant in SCID mouse xenografted with human NCI-H1975 cells assessed as reduction in ERK1/2 phosphorylation at 50 mg/kg, po and measured after 8 hrs by MSD assay; format: functional, organism-based; summary of the method: as §3
[25] = Oral bioavailability in dog at 2 mg/kg; format: ADME, organism-based, Canis lupus familiaris; settings: in vivo
Summary of the method: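 Dog dosed orally at 2 mg kg−1 as a suspension in MCT; bioavailability compared against iv dosing at 1 mg kg−1 in ethanol/PEG/water.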

Plasma [26] = experiment: Time during which free plasma concentration exceeds IC50 for inhibition of human EGFR T790M/L858R double mutant autophosphorylation in human NCI-H1975 cells xenografted in SCID mouse at 100 mg/kg, po
[27] = tested on: Epidermal growth factor receptor (Homo sapiens), P00533 [L858R,T790M]; experiment: In vivo inhibition of EGFR L858R/T790M double mutant in SCID mouse xenografted with human NCI-H1975 cells assessed as reduction in EGFR L858R/T790M double mutant phosphorylation at Y1068 residue at 100 mg/kg, po and measured after 16 hrs by MSD assay; format: functional, organism-based; summary of the method: as §3
[28] = tested on: Epidermal growth factor receptor (Homo sapiens), P00533 [L858R,T790M]; experiment: In vivo inhibition of EGFR L858R/T790M double mutant in SCID mouse xenografted with human NCI-H1975 cells assessed as reduction in AKT phosphorylation at S473 residue at 50 mg/kg, po and measured after 8 hrs by MSD assay; format: functional, organism-based; summary of the method: as §3

Compound	Papp A→B [1] [×10⁻⁶ cm/s]	Ki [2] [nM]	Ki [3] [nM]	CLhep predicted [4] [mL/min/kg]	CLhep predicted [5] [mL/min/kg]	Ki [6] [nM]	Ki [7] [nM]	IC50 [8] [nM]	solubility kinetic at 24 h, 100 µM [9] [µM]	IC50 [10] [nM]	IC50 [11] [nM]	IC50 [12] [nM]	Ki [13] [nM]	further results
Cc1nc2cnc(Nc3ccnc(N4CC[C@H](O)[C@H](F)C4)n3)cc2n1C(C)C (racemic)	19	1100	43	5.2	9	1300								
CC[C@@H](C)n1nc(N2CC(C(C)(C)O)C2)c2cnc(Nc3ccnc(-c4cnn(S(=O)(=O)C5CC5)c4)n3)cc21	19			9.9	7.8			15	2 (≈ 1.1 µg/mL)	40	580	57		
CC(C)n1nc(N2CCC(O)CC2)c2cnc(Nc3ccnc(-c4cnn(S(=O)(=O)C5CC5)c4)n3)cc21	12			7	7.7				1 (≈ 0.524 µg/mL)					
COC1CCN(c2nccc(Nc3cc4c(cn3)c(C(N)=O)nn4C(C)C)n2)CC1							> 100							
CC(C)c1nn(C(C)C)c2cc(Nc3ccnc(-c4cnn(S(=O)(=O)C5CC5)c4)n3)ncc12	3.9			8.5	15		< 531	910	< 1	2400	> 10000	3000		
CC[C@H](C)n1nc(N2CC(C(C)(C)O)C2)c2cnc(Nc3ccnc(-c4cnn(S(=O)(=O)C5CC5)c4)n3)cc21	8.9			3.8	2.7			8	2 (≈ 1.1 µg/mL)	27	218	33		IC50 (PC-9): 151 nM; Fu [14]: 0.009; clearance [15]: 13 mL/min/kg; Vd [16]: 6.9 L/kg; Vd [17]: 3.4 L/kg; inhibition [18]: Active; IC50 (NCI-H1975): 361 nM; T>IC50 (Plasma [19]): 8 h; bioavailability [20]: 19%; inhibition [21]: Active; clearance [22]: 104 mL/min/kg; inhibition [23]: Active; inhibition [24]: Active; bioavailability [25]: 30%; T>IC50 (Plasma [26]): 16 h; inhibition [27]: Active; inhibition [28]: Active
CO[C@H]1CCN(c2nccc(Nc3cc4c(cn3)nc(C)n4C(C)C)n2)C[C@H]1F		608	41			1800	896						3.6	
Cc1nc2cnc(Nc3ccnc(-c4cnn(CC5CC5)c4)n3)cc2n1C(C)C							1200						34	

More lines, in order of falling Ki [7], values ahead:

Papp A→B [1] [×10⁻⁶ cm/s]	Ki [2] [nM]	Ki [3] [nM]	CLhep predicted [4] [mL/min/kg]	CLhep predicted [5] [mL/min/kg]	Ki [6] [nM]	Ki [7] [nM]	IC50 [8] [nM]	solubility kinetic at 24 h, 100 µM [9] [µM]	IC50 [10] [nM]	IC50 [11] [nM]	IC50 [12] [nM]	Ki [13] [nM]	Compound	further results
	126	3.5			38	324							Cc1nc2cnc(Nc3ccnc(-c4cnn(S(C)(=O)=O)c4)n3)cc2n1C(C)C	
26	363	27			323	167		3 (≈ 1.23 µg/mL)				5.3	COC1CCN(c2nccc(Nc3cc4c(cn3)c(C(N)=O)cn4C(C)C)n2)CC1	
21	43	1.8	7.7	4	12	55							Cc1nc2cnc(Nc3ccnc(-c4cnn(S(=O)(=O)C5CC5)c4)n3)cc2n1C(C)C	
12			9.3	6.7		10	19	1 (≈ 0.51 µg/mL)	74	850	76	2.1	CC(C)n1nc(N2CCOCC2)c2cnc(Nc3ccnc(-c4cnn(S(=O)(=O)C5CC5)c4)n3)cc21	
16			13	8.4		8.2	14	2 (≈ 0.879 µg/mL)	64	3900	80	0.79	CC(C)n1nc(N)c2cnc(Nc3ccnc(-c4cnn(S(=O)(=O)C5CC5)c4)n3)cc21	
4.5	4.1	0.35			1.2	7.8		< 1				1.1	CC(C)n1cc(C(N)=O)c2cnc(Nc3ccnc(-c4cnn(S(=O)(=O)C5CC5)c4)n3)cc21	
20			8.9	7.1		7	10	< 1	32	210	130	< 0.6	CC(C)n1nc(N2CC(C(C)(C)O)C2)c2cnc(Nc3ccnc(-c4cnn(S(=O)(=O)C5CC5)c4)n3)cc21	
2.3	6.4	2			2	4.6		7 (≈ 3.66 µg/mL)				1.1	CC(C)n1cc(C(=O)NC2COC2)c2cnc(Nc3ccnc(-c4cnn(S(=O)(=O)C5CC5)c4)n3)cc21	
4.6	3.8	1.6			1.4	3.4		11 (≈ 6.06 µg/mL)				1.2	CC(C)n1cc(C(=O)NC2CCOCC2)c2cnc(Nc3ccnc(-c4cnn(S(=O)(=O)C5CC5)c4)n3)cc21	
8.1			10	13		2	8.1	3 (≈ 1.53 µg/mL)	19	96	28	< 0.6	CC(C)n1nc(N2CC(CO)C2)c2cnc(Nc3ccnc(-c4cnn(S(=O)(=O)C5CC5)c4)n3)cc21	
